In data set [1] the target is T1, Enoyl-[acyl-carrier-protein] reductase [NADH] (Mycobacterium tuberculosis, UniProt P9WGR1).
T1 sequence (P9WGR1 whole entry): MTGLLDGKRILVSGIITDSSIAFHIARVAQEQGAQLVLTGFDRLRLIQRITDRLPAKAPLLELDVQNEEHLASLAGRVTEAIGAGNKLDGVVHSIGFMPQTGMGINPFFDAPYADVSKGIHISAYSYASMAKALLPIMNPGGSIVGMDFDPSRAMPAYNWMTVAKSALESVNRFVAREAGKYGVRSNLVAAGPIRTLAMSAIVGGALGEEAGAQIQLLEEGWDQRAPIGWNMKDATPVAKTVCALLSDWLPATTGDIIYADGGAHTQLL
As to the kind of experiment: Inhibition of Mycobacterium tuberculosis H37Rv InhA using trans-2-dodecenoyl-coenzyme A as substrate in presence of NADH.

For data set [2], the system named is Caco-2. Nature of the data set: Cytotoxicity against human Caco-2 cells assessed as inhibition of cell growth incubated for 72 hrs by SRB assay. It is filed as functional, cell-based. The conditions noted are these: Caco-2, 72 h. Put shortly:
(§1)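 Seeded 24 h before dosing (HCT116 1500, CACO2 2500, HepG2 9000, WI38hTERT 3500 cells/well); HCT116 in DMEM high-glucose, others in MEM, 10% FBS (20% for CACO2); serial 2-fold dilutions for 72 h at 37 °C, 5% CO2; SRB staining, OD 490 nm; background-subtracted, normalized to untreated; duplicate points, ≥3 independent experiments; IC50 by four-parameter logistic fit.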
In general terms: In SRB staining, fixed cells bind dye roughly in proportion to their protein.

Data set [3] concerns WI-38. Nature of the data set: Cytotoxicity against human WI-38 cells assessed as inhibition of cell growth incubated for 72 hrs by SRB assay. Type of data set: functional, cell-based. The conditions noted are these: WI-38, 72 h. The method, boiled down:
as §1

The nature of data set [4]: Selectivity index, ratio of IC50 for cytotoxicity against human HCT-116 cells assessed as inhibition of cell growth to MIC for antimycobacterial activity against Mycobacterium tuberculosis H37Rv assessed as reduction in microbial growth. Type of data set: toxicity, cell-based. The method, boiled down: (§2)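 Selectivity index: IC50 on each human cell line (72 h SRB assay) divided by MIC against Mtb H37Rv (MTT microassay).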

Data set [5] deals with HepG2. Nature of the data set: Cytotoxicity against human HepG2 cells assessed as inhibition of cell growth incubated for 72 hrs by SRB assay. Type of data set: functional, cell-based. The conditions noted are these: HepG2, 72 h. Put shortly:
as §1

For data set [6], the target named is T2, Enoyl-[acyl-carrier-protein] reductase [NADH] (Mycobacterium tuberculosis) (UniProt P9WGR1).
T2 sequence (whole entry): T1 sequence (P9WGR1 whole entry)
As to the kind of experiment: Inhibition of his6-tagged Mycobacterium tuberculosis InhA using trans-2-dodecenoyl-coenzyme as substrate at 10 uM in presence of […] relative to control.

A short description of data set [7]: Selectivity index, ratio of IC50 for cytotoxicity against human WI-38 cells assessed as inhibition of cell growth to MIC for antimycobacterial activity against Mycobacterium tuberculosis H37Rv assessed as reduction in microbial growth. It is filed as toxicity, cell-based. The method, boiled down:
as §2

Data set [8] deals with T2, Enoyl-[acyl-carrier-protein] reductase [NADH] (Mycobacterium tuberculosis). As to the kind of experiment: Inhibition of his6-tagged Mycobacterium tuberculosis InhA using trans-2-dodecenoyl-coenzyme as substrate at 50 uM in presence of […] relative to control.
Data set [9] in a line: Selectivity index, ratio of IC50 for cytotoxicity against human HepG2 cells assessed as inhibition of cell growth to MIC for antimycobacterial activity against Mycobacterium tuberculosis H37Rv assessed as reduction in microbial growth. It is filed as toxicity, cell-based. The method, boiled down:
as §2

The test system of data set [10] is HCT-116. Nature of the data set: Cytotoxicity against human HCT-116 cells assessed as inhibition of cell growth incubated for 72 hrs by SRB assay. Type of data set: functional, cell-based. The following applies: HCT-116, 72 h. The method, boiled down:
as §1

In data set [11] the test system is Mycobacterium tuberculosis. As to the kind of experiment: Antimycobacterial activity against Mycobacterium tuberculosis H37Rv assessed as reduction in microbial growth incubated for 6 days by broth dilution method. The following applies: 144 h, time 6 day. Type of data set: functional. The method, boiled down:
(§3)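 Mtb H37Rv pellicle cells dispersed with glass beads in 7H9-0.2% glycerol, clumps removed by low-speed spin; twofold serial dilutions (DMSO stocks 1 or 10 mM) in 7H9, inoculum OD600 0.1; 6 days at 37 °C, then MTT added, 1 day more; SDS solubilisation, OD 570 nm; MIC = lowest concentration inhibiting growth, ≥3 independent experiments.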

Data set [12] in a line: Selectivity index, ratio of IC50 for cytotoxicity against human Caco-2 cells assessed as inhibition of cell growth to MIC for antimycobacterial activity against Mycobacterium tuberculosis H37Rv assessed as reduction in microbial growth. Type of data set: toxicity, cell-based. Put shortly:
as §2

The target of data set [13] is T1, Enoyl-[acyl-carrier-protein] reductase [NADH]. As to the kind of experiment: Inhibition of his6-tagged Mycobacterium tuberculosis InhA using trans-2-dodecenoyl-coenzyme as substrate in presence of […].
Data set [14] has as its target T2, Enoyl-[acyl-carrier-protein] reductase [NADH] (Mycobacterium tuberculosis). Nature of the data set: Inhibition of his6-tagged Mycobacterium tuberculosis InhA using trans-2-dodecenoyl-coenzyme as substrate at 500 uM in presence of […] relative to control.
Data set [15] shares this target. Nature of the data set: Inhibition of his6-tagged Mycobacterium tuberculosis InhA using trans-2-dodecenoyl-coenzyme as substrate at 200 uM in presence of […] relative to control.
The target is the same in data set [16]. As to the kind of experiment: Inhibition of his6-tagged Mycobacterium tuberculosis InhA using trans-2-dodecenoyl-coenzyme as substrate at 100 uM in presence of […] relative to control.
For data set [17], the system named is Mycobacterium tuberculosis. As to the kind of experiment: Antimycobacterial activity against Mycobacterium tuberculosis H37Rv assessed as reduction in microbial growth. It is filed as functional. Put shortly: as §3

The structures appear in SMILES notation. Calls of active or inactive are those of the source. No cut-off for these calls is given here. Some results are limits rather than exact numbers.

As usually defined, the IC50 is the concentration that inhibits the measured activity by half. In the case of `Oc1cc2ccc1Oc1ccc(cc1)CCc1ccc(c(O)c1)Oc1ccc(cc1)CC2`, the IC50 in data set [1] was found to be 4700 nM.
Usually inhibition stands for how much of the control response was suppressed. Broadly, the MIC is the lowest concentration that inhibits growth of the organism. Turning to `CCCCCCc1ccc(Oc2ccc(Cn3cc(CNc4ccc([N+](=O)[O-])c5nonc45)nn3)cc2)c(O)c1`, the IC50 in [2] worked out at 26100 nM; in data set [3], 52900 nM; in [5], 26900 nM; in data set [10], 8700 nM. The selectivity ratio is 3.5 in data set [4], 21.2 in data set [7], 10.8 in [9] and 10.5 in data set [12]. Moreover, the figures for the inhibition in data set [6] and in data set [8] were 11.4% and 32.3%, respectively. Further, the MIC in data set [11] was found to be 1.4 µg/mL.
Regarding `O=c1cc(OCc2cn(Cc3ccc(Oc4ccccc4)c(O)c3)nn2)c2ccccc2o1`, the MIC in data set [11] was determined as 2.2 µg/mL. Moreover, the IC50 in data set [13] (read-out: IC50) came to 181 nM.
As for `C#CCOc1cc(=O)oc2ccccc12`, the inhibition result in data set [14] was “inactive”.
`[N-]=[N+]=NCc1ccc(Oc2ccccc2)c(O)c1`: in data set [13] (read-out: IC50), the IC50 came to 843 nM.
For `CCN(CC)c1ccc2cc(C(=O)NCc3cn(Cc4ccc(Oc5ccccc5)c(O)c4)nn3)c(=O)oc2c1`, the MIC in [11] is over 54 µg/mL. Further, in data set [13] (read-out: IC50), the IC50 came out at 3550 nM.
On to `CCCCCCc1ccc(Oc2ccc(Cn3cc(CNC(=O)c4cc5ccc(N(CC)CC)cc5oc4=O)nn3)cc2)c(O)c1`, for which the inhibition in data set [6] was determined as 31.5%; in [8], 53.7%. The MIC in data set [11] was over 60 µg/mL.
As to `COc1cccc2cc(C(=O)NCc3cn(Cc4ccc(Oc5ccccc5)c(O)c4)nn3)c(=O)oc12`, in data set [11], the MIC stood at 5 µg/mL. In addition, the IC50 in data set [13] (read-out: IC50) worked out at 740 nM.
In the same order, the values of `O=[N+]([O-])c1ccc(NCc2cn(Cc3ccc(Oc4ccccc4)c(O)c3)nn2)c2nonc12` are 4.6 µg/mL and 459 nM.
The corresponding values for `CN(C)S(=O)(=O)c1ccc(NCc2cn(Cc3ccc(Oc4ccccc4)c(O)c3)nn2)c2nonc12` are over 52 µg/mL and 733 nM.
`Cc1cc(=O)oc2cc(OCc3cnnn3Cc3ccc(Oc4ccccc4)c(O)c3)ccc12`: the IC50 in [13] (read-out: IC50) came out at 510 nM.
With `O=c1ccc2ccc(OCc3cn(Cc4ccc(Oc5ccccc5)c(O)c4)nn3)cc2o1`, the MIC in data set [11] was 2.2 µg/mL. Moreover, the IC50 in data set [13] (read-out: IC50) is 163 nM.
Regarding `C#CCNC(=O)c1cc2ccc(N(CC)CC)cc2oc1=O`, in data set [14], the inhibition came out at 10%.
Regarding `COc1ccc2cc(C(=O)NCc3cn(Cc4ccc(Oc5ccccc5)c(O)c4)nn3)c(=O)oc2c1`, in data set [11], the MIC is over 5 µg/mL. Further, in [13] (read-out: IC50), the IC50 was determined as 345 nM.
As to `O=C(O)c1cn(C2CC2)c2cc(N3CCNCC3)c(F)cc2c1=O` [CIPROFLOXACIN], the MIC in data set [11] worked out at 0.8 µg/mL. Further, the IC50 entry in data set [13] is given as “Not Active”.
`C#CCOc1ccc2ccc(=O)oc2c1`: the inhibition in data set [15] was 99%; in data set [16] it was 30%.
For the compound `O=C(NCc1cn(Cc2ccc(Oc3ccccc3)c(O)c2)nn1)c1cc2cc(O)ccc2oc1=O`, the MIC in data set [11] was over 4.8 µg/mL. The IC50 in [13] (read-out: IC50) was 844 nM.
Regarding `C#CCOc1ccc2c(C)cc(=O)oc2c1`, the inhibition worked out at 90% in [14] and 37% in data set [15].
With `O=c1ccc2ccc(OCc3cn(Cc4ccc(Oc5ccccc5O)cc4)nn3)cc2o1`, in data set [8], the inhibition was 10%. In data set [11], the MIC came out at 2.2 µg/mL.
Take `O=c1ccc2ccc(OCc3cnnn3Cc3ccc(Oc4ccccc4)c(O)c3)cc2o1`: the IC50 in data set [13] (read-out: IC50) stood at 630 nM.
As for `C#CCNC(=O)c1cc2ccccc2oc1=O`, in [15], the inhibition entry is “inactive”.
Consider `CCCCCCCCc1ccc(Oc2ccccc2)c(O)c1`, for which, in [17], the MIC came to 6.4 µM.
As for `CCN(CC)c1ccc2c(OCc3cn(Cc4ccc(Oc5ccccc5)c(O)c4)nn3)cc(=O)oc2c1`, the IC50 in [2] turned out to be 1100 nM; in data set [3], 600 nM; in [5], 1600 nM; in data set [10] it was 530 nM; in [13] (read-out: IC50), 54 nM. Moreover, the selectivity ratio in [4] turned out to be 0.4; in data set [7], 0.5; in data set [9] it was 1.3; in [12] it was 0.9. For the same compound, in [11], the MIC was found to be 0.7 µg/mL.
For `O=C(NCc1cn(Cc2ccc(Oc3ccccc3)c(O)c2)nn1)c1cc2ccccc2oc1=O`, in [11], the MIC came out at 4.7 µg/mL. In [13] (read-out: IC50), the IC50 came to 598 nM.
As for `Cc1cc(=O)oc2cc(OCc3cn(Cc4ccc(Oc5ccccc5)c(O)c4)nn3)ccc12`, the IC50 in data set [2] was 25000 nM; in data set [3] it was over 100000 nM; in data set [5], 31000 nM; in [10] it was 23900 nM; in data set [13] (read-out: IC50) it was 205 nM. Besides, the selectivity ratio in data set [4] was 19.1; in data set [7], over 80; in [9] it was 24.8; in [12], 20. For the same compound, the MIC in [11] is 0.6 µg/mL.

The record behind these values is ChEMBL document CHEMBL5625189, “Discovery of new diaryl ether inhibitors against Mycobacterium tuberculosis targeting the minor portal of InhA” (Eur J Med Chem, 2023).
